Source: ChEMBL document CHEMBL1933006, “Mechanistic analysis of muraymycin analogues: a guide to the design of MraY inhibitors” (J Med Chem, 2011)
Converted amounts (≈) assume the structure as drawn. The source made the active and inactive calls. The rule behind the calls is not given here.

Experiments:
Staphylococcus aureus [1] = assay: Antibacterial activity against methicillin-resistant Staphylococcus aureus isolate SR3637 after 20 hrs by broth microdilution method; assay type: functional; settings: isolate SR3637, 20 h
How it was run: (§1)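 NCCLS broth microdilution in cation-adjusted Mueller–Hinton broth. Serial 2-fold compound dilutions were inoculated with 5 × 10⁴ CFU per 0.1 mL and incubated at 35 °C for 20 h before scoring the MIC.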

Enterococcus faecalis [2] = assay: Antibacterial activity against Enterococcus faecalis ATCC 29212 after 20 hrs by broth microdilution method; assay type: functional; settings: ATCC 29212, 20 h; how it was run: as §1
Enterococcus faecium [3] = assay: Antibacterial activity against vancomycin-resistant Enterococcus faecium SR7917 after 20 hrs by broth microdilution method; assay type: functional; settings: SR7917, 20 h; how it was run: as §1
Enterococcus faecium [4] = assay: Antibacterial activity against Enterococcus faecium ATCC 19434 after 20 hrs by broth microdilution method; assay type: functional; settings: ATCC 19434, 20 h; how it was run: as §1
Enterococcus faecalis [5] = assay: Antibacterial activity against vancomycin-resistant Enterococcus faecalis SR7914 after 20 hrs by broth microdilution method; assay type: functional; settings: SR7914, 20 h; how it was run: as §1
Staphylococcus aureus [6] = assay: Antibacterial activity against methicillin-sensitive […] Staphylococcus aureus ATCC 29213 after 20 hrs by broth microdilution method; assay type: functional; settings: ATCC 29213, 20 h; how it was run: as §1
HepG2 = assay: Cytotoxicity against human HepG2 cells after 48 hrs by WST-8 assay; assay type: cell-based; settings: HepG2, 48 h
How it was run: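 HepG2 cells in DMEM with 10% FBS were seeded at 1 × 10⁴ cells/well and treated 24 h later with varying concentrations for 48 h. WST-8 reagent was then added for 1.5 h at 37 °C, and absorbance read at 450 nm. Percentage growth inhibition was calculated against untreated cells, and IC50 was derived. Tunicamycin served as positive control.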

Bacillus subtilis = assay: Antibacterial activity against Bacillus subtilis at 64 ug/ml; assay type: functional, organism-based
[7] = target: T1, Undecaprenyl-phosphate alpha-N-acetylglucosaminyl 1-phosphate transferase (Thermotoga maritima (strain ATCC 43589 / MSB8 / DSM 3109 / JCM 10099), UniProt Q9X1N5); assay: Inhibition of Thermotoga maritima WecA using radiolabeled UDP-[14C]GlcNAc as substrate after 30 mins
T1 sequence (Q9X1N5 whole entry): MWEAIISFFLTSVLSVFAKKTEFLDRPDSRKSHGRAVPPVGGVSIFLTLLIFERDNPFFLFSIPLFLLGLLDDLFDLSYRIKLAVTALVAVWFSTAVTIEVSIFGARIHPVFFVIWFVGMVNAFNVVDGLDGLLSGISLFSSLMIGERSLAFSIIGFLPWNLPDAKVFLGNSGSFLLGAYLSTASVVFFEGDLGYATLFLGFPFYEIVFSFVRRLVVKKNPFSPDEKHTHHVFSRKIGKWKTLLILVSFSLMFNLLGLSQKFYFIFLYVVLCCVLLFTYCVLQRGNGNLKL
How it was run: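 Purified Thermotoga maritima WecA was assayed at pH 8 (100 mM Tris-HCl, 10 mM MgCl₂, 1.1 mM C₅₅-P, 0.16 mM UDP-[¹⁴C]GlcNAc, 92.7 mM Triton X-100), final concentrations. The reaction was started by enzyme, run 30 min at 65 °C and stopped at 100 °C for 1 min. C₅₅-PP-GlcNAc was separated by TLC and scanned. IC50 was relative to a no-inhibitor control, mean of triplicates.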

[8] = target: T2, Phospho-N-acetylmuramoyl-pentapeptide-transferase (Bacillus subtilis (strain 168), UniProt Q03521); assay: Competitive inhibition of Bacillus subtilis MraY using UDP-MurNAc-pentapeptide as substrate after 30 mins by Lineweaver-Burk plot
T2 sequence (Q03521 whole entry): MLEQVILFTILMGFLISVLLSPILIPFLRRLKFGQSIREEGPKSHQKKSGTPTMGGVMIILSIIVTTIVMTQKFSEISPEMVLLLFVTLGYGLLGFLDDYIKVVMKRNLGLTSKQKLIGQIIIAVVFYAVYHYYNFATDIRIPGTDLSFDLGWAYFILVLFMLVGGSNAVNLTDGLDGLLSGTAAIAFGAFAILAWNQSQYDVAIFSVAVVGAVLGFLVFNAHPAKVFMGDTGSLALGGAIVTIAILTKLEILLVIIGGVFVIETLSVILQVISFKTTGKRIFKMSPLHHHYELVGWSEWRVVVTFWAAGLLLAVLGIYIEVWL
How it was run: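 B. subtilis MraY was assayed at pH 7.5 (100 mM Tris-HCl, 40 mM MgCl₂, 250 mM NaCl, 8.4 mM N-lauroylsarcosine), started by enzyme and run 30 min at 37 °C. Initial rates were taken at 0.25–1.5 mM UDP-MurNAc-[¹⁴C]pentapeptide, fixed 1 mM C₅₅-P, and several inhibitor levels. Lipid I was separated by TLC and scanned. Ki came from Lineweaver–Burk plots assuming a ping-pong Bi Bi mechanism.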

[9] = target: T2, Phospho-N-acetylmuramoyl-pentapeptide-transferase; assay: Noncompetitive inhibition of Bacillus subtilis MraY using […] as substrate after 30 mins by Lineweaver-Burk plot

Structure (SMILES)	MIC (Staphylococcus aureus [1]) [mg/L]	MIC (Enterococcus faecalis [2]) [mg/L]	MIC (Enterococcus faecium [3]) [mg/L]	MIC (Enterococcus faecium [4]) [mg/L]	MIC (Enterococcus faecalis [5]) [mg/L]	MIC (Staphylococcus aureus [6]) [mg/L]	IC50 (HepG2) [mg/L]	Activity (Bacillus subtilis)	IC50 [7] [µM]	Ki [8] [µM]	Ki [9] [µM]
CC(C)[C@H](NC(=O)N[C@H](C(=O)N[C@@H](CCCCCCCc1ccc(-c2ccccc2)cc1)C(=O)NCCCN[C@H](C(=O)O)[C@H](O[C@@H]1O[C@H](CN)[C@@H](O)[C@H]1O)[C@H]1O[C@@H](n2ccc(=O)[nH]c2=O)[C@H](O)[C@@H]1O)[C@@H]1CCNC(=N)N1)C(=O)O	4 (≈ 3.6 µM)	4 (≈ 3.6 µM)	8 (≈ 7.21 µM)	4 (≈ 3.6 µM)	16 (≈ 14.4 µM)	4 (≈ 3.6 µM)	> 100				
CC(C)C[C@@H](NC(=O)[C@@H](NC(=O)N[C@H](C(=O)O)C(C)C)[C@@H]1CCNC(=N)N1)C(=O)NCCCN[C@H](C(=O)O)[C@H](O[C@@H]1O[C@H](CN)[C@@H](O)[C@H]1O)[C@H]1O[C@@H](n2ccc(=O)[nH]c2=O)[C@H](O)[C@@H]1O	> 64	> 64	> 64	> 64	> 64	> 64		inactive			
CCCCCCCCCCCCCCC[C@@H](NC(=O)[C@@H](NC(=O)N[C@H](C(=O)O)C(C)C)[C@@H]1CCNC(=N)N1)C(=O)NCCCN[C@H](C(=O)O)[C@H](O[C@@H]1O[C@H](CN)[C@@H](O)[C@H]1O)[C@H]1O[C@@H](n2ccc(=O)[nH]c2=O)[C@H](O)[C@@H]1O	4 (≈ 3.74 µM)	2 (≈ 1.87 µM)	0.25 (≈ 0.234 µM)	0.5 (≈ 0.467 µM)	4 (≈ 3.74 µM)	2 (≈ 1.87 µM)	> 100		1340	0.698	0.698
CCCCOc1ccc(-c2ccc(CC[C@H](NC(=O)[C@@H](NC(=O)N[C@H](C(=O)O)C(C)C)[C@@H]3CCNC(=N)N3)C(=O)NCCCN[C@H](C(=O)O)[C@H](O[C@@H]3O[C@H](CN)[C@@H](O)[C@H]3O)[C@H]3O[C@@H](n4ccc(=O)[nH]c4=O)[C@H](O)[C@@H]3O)cc2)cc1	32 (≈ 28.8 µM)	16 (≈ 14.4 µM)	32 (≈ 28.8 µM)	16 (≈ 14.4 µM)	64 (≈ 57.5 µM)	16 (≈ 14.4 µM)	> 100				
CCCCCCOc1ccc(-c2ccc([C@H](NC(=O)[C@@H](NC(=O)N[C@H](C(=O)O)C(C)C)[C@@H]3CCNC(=N)N3)C(=O)NCCCN[C@H](C(=O)O)[C@H](O[C@@H]3O[C@H](CN)[C@@H](O)[C@H]3O)[C@H]3O[C@@H](n4ccc(=O)[nH]c4=O)[C@H](O)[C@@H]3O)cc2)cc1	8 (≈ 7.19 µM)	8 (≈ 7.19 µM)	4 (≈ 3.6 µM)	4 (≈ 3.6 µM)	8 (≈ 7.19 µM)	4 (≈ 3.6 µM)	> 100				
CCCCCCCCCCCCCCC[C@H](NC(=O)[C@@H](NC(=O)N[C@H](C(=O)O)C(C)C)[C@@H]1CCNC(=N)N1)C(=O)NCCCN[C@H](C(=O)O)[C@H](O[C@@H]1O[C@H](CN)[C@@H](O)[C@H]1O)[C@H]1O[C@@H](n2ccc(=O)[nH]c2=O)[C@H](O)[C@@H]1O	4 (≈ 3.74 µM)	4 (≈ 3.74 µM)	2 (≈ 1.87 µM)	4 (≈ 3.74 µM)	4 (≈ 3.74 µM)	2 (≈ 1.87 µM)			970	0.247	0.247
CC(C)C[C@H](NC(=O)[C@@H](NC(=O)N[C@H](C(=O)O)C(C)C)[C@@H]1CCN=C(N)N1)C(=O)NCCCN[C@H](C(=O)O)[C@H](O[C@@H]1O[C@H](CN)[C@@H](O)[C@H]1O)[C@H]1O[C@@H](n2ccc(=O)[nH]c2=O)[C@H](O)[C@@H]1O [MURAMYCIN D2]									1230	0.0076	0.0076
CC(C)C[C@H](NC(=O)[C@@H](NC(=O)N[C@H](C(=O)O)C(C)C)[C@@H]1CCNC(=N)N1)C(=O)NCCCN[C@H](C(=O)O)[C@H](O[C@@H]1O[C@H](CN)[C@@H](O)[C@H]1O)[C@H]1O[C@@H](n2ccc(=O)[nH]c2=O)[C@H](O)[C@@H]1O [MURAMYCIN D2]	> 64	> 64	> 64	> 64	> 64	> 64		inactive			
